In the library only some 2% were active in any assay of this set; here they are far more common.
XiGFP reactiv: activators of inactive X chromosome reactivation, primary screen, imaging, XiGFP fibroblasts, GFP high-content imaging, set 2. XiGFP mouse fibroblasts, % GFP-positive cells imaging, 3 d; cells co-treated with 5-aza-dC sensitizer; scaled so ellipticine positive control = 100%. activation, % at 7.58 µM. hit rate 0.055% among 360,000. AID 743238, 2013;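 active = mean normalized replicate activation at least 10% and every replicate at or above 10%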;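 also: 0% = median of on-plate neutral control wells and 100% = ellipticine 6 µM median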
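Assay system: SV40-immortalized XiGFP fibroblast cells, line 68-5-11; buffer or medium: DMEM plus 5-aza-dC sensitizer; compound: one concentration, pinned; timing: compounds 3 days, fix/stain 15 min at room temperature; benchmarks: positive control ellipticine, 6 µM final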
HGIII-sPLA2 inh: human group III sPLA2 inhibitors, primary screen, biochemical, QFRET, BODIPY PC-A2 liposome substrate | QFRET BODIPY PC-A2 liposome hydrolysis, fluorescence | inhibition, % at 12.2 µM | hit rate 0.56% among 370,000 | AID 743126, 2013;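 active = inhibition above mean plus 3 SD of compounds lying within the high and low control bounds, cut at about 19% in these data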;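 also: 0% = median of test compound wells and 100% = no enzyme DMSO wells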
SR-BI DiI inh: inhibitors of SR-BI mediated HDL lipid uptake, primary screen, ldlA[mSR-BI] cells, fluorescence, single point; Scavenger receptor class B member 1 (Mus musculus), Q61009; AID 488896, 2010; hit rate 0.96% among 320,000; ldlA[mSR-BI] CHO cells, DiI-HDL uptake fluorescence, 3 h; inhibition, % at 12.5 µM;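 active = mean replicate inhibition of at least 70% and a set share of replicates each scoring 70 or more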;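 also: 0% = median of neutral control wells and 100% = median of positive control wells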
ARNT-TACC3 inh: disruptors of ARNT/TACC3 protein interaction, primary screen, biochemical, AlphaScreen, single concentration; AlphaScreen His-ARNT PAS-B/GST-TACC3 binding, luminescence; TACC3 fragment carries E629A point mutation; inhibition, % at 9.99 µM; hit rate 0.66% among 390,000; AID 623870, 2012;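 active = mean inhibition of replicates at least 50% and at least half of replicates each reaching 50%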;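 also: 0% = complete ARNT plus TACC3 wells and 100% = ARNT alone without TACC3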
NSD2 inh: NSD2 histone methyltransferase inhibitors, primary screen, biochemical, AlphaScreen, single concentration, set 2 | NSD2 peptide methylation, 120 min | Histone-lysine N-methyltransferase NSD2 (Homo sapiens), O96028 | hit rate 0.54% among 310,000 | inhibition, % at 12.5 µM; in the data active = inhibition above about 50%
SR-BI DiI-HDL act: activators of SR-BI mediated DiI-HDL uptake, primary screen, ldlA[mSR-BI] CHO cells, DiI fluorescence; 3 h; 100 = double the neutral-control signal; hit rate 0.096% among 320,000; activation, % at 12.5 µM; AID 504775, 2011;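 active = mean replicate activation of at least 60% and every replicate at or above 60%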;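 also: 0% = median plate neutral-control signal and 100% = twice that signal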
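System: LDL receptor-deficient CHO ldlA cells overexpressing murine SR-BI | Timing: 3 h uptake period with compound, 37 °C | Medium: HEPES-buffered (25 mM, pH 7.4) F12 plus 0.5% BSA | Dosing: Single-point compound dose | Signal: Bottom-read fluorescence, 550/595 nm | Read-out: Retained DiI signal reflecting DiI-HDL uptake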
Alpha artifact: AlphaScreen signal interference with preloaded methylated product, dose response, artefact control for NSD2 inhibitor project, biochemical, cherry-picked samples. AC35, µM (highest dose often 10 µM), inactives show at the highest dose activity change, negative = signal loss. AID 1053174, 2014. shares compounds with NSD2 inh. AlphaScreen artifact counterscreen, preloaded methylated H4 peptide. hit rate 9.4% among 1,500; call rule not given here
* = called active by the depositor; / = no result shown; + = active, no number.

SMILES | XiGFP reactiv | HGIII-sPLA2 inh | SR-BI DiI inh | ARNT-TACC3 inh | NSD2 inh | SR-BI DiI-HDL act | Alpha artifact
COc1ccc(S(=O)(=O)N(C)C[C@@H]2Oc3ccc(NC(=O)Nc4ccccc4)cc3CC(=O)N([C@H](C)CO)C[C@@H]2C)cc1 | 0 | / | / | -5 | / | / | /
O=C(CSc1nnc2ccccn12)NNC(=O)c1ccc([N+](=O)[O-])cc1 | 0 | 3 | -14 | -1 | 86* | 14 | -4%
c1coc(-c2nnc(-c3ccco3)nn2)c1 | 0 | 0 | -13 | -21 | 140* | 13 | -6%
COc1ccccc1OCC(=O)Nc1ccccc1C(=O)N1CCCC1 | 0 | 1 | / | -1 | 80* | / | -3%
O=C(CSc1nnc(-c2ccccc2Cl)n1Cc1ccco1)Nc1ccc2c(c1)OCCO2 | / | -6 | 24 | 0 | 7 | -24 | /
CCn1c(SC/C=C/c2ccccc2)nnc1-c1cnccn1 | / | -2 | -6 | -29 | -1 | 6 | /
COc1ccc(CNc2ncc(-c3ccccc3)n2C)cc1 | 0 | 7 | -10 | 13 | 1 | 10 | /
CCN(CC)S(=O)(=O)c1cccc(-c2nnc(SCCCC(=O)c3ccccc3)o2)c1 | / | -25 | -3 | -6 | 0 | 3 | /
CC1CCCCC12NC(=O)N(CC(=O)Nc1cccnc1Cl)C2=O (configuration not stated) | 0 | 4 | -10 | 21 | 2 | 10 | /
C=CCn1c(SCC(=O)c2ccc(O)c(O)c2)nnc1-c1cccnc1 | 0 | 1 | / | 3 | 72* | / | -7%
CCCNC(=O)c1ccc2c(=O)n(Cc3ccco3)c(=S)[nH]c2c1 | 0 | 12 | 6 | 5 | 4 | -6 | /
CN(C)C(=O)C[C@H]1CC[C@H](NC(=O)NC2CCCCC2)[C@H](CO)O1 | 0 | / | / | -6 | / | / | /
COc1cc(/C=N\Nc2nc3ccccc3[nH]2)cc(OC)c1OC | / | 3 | 48 | 9 | -6 | -48 | /
O=C1c2cccc(Sc3ccccc3)c2C(=O)c2c(Sc3ccccc3)cccc21 | 0 | -5 | 14 | 20 | 76* | -14 | -17%
COc1cc(C(=O)NC(C)c2ccc3ccccc3c2)cc(Cl)c1O (configuration not stated) | 0 | -11 | -8 | -2 | 74* | 8 | -2%
Cc1ccc([C@H]2C[C@@H](n3cc(-c4ccc(F)cc4)nn3)[C@H](O)CN2C(=O)C2CCCCC2)cc1 | 0 | -10 | / | / | / | / | /
N=c1c(C(=O)NCc2ccco2)cc2c(=O)n3ccccc3nc2n1C1CCCC1 | 0 | -3 | / | / | 66* | / | 1%
COC(=O)c1sc(S(=O)(=O)Nc2ccc(C)c(C)c2)c(C(=O)OC)c1C | 0 | -31 | -2 | / | 50* | 2 | 0%
COc1ccc(NC(=O)c2nn(C)c(C(=O)Nc3ccc(OC)cc3)c2[N+](=O)[O-])cc1 | 0 | -5 | 3 | -1 | 0 | -3 | /
Cc1cc2oc(=O)cc(CN3CCOCC3)c2cc1O | 0 | 0 | -14 | -8 | -1 | 14 | /
O=C(c1coc(=O)c(Br)c1)N1CCCc2ccccc21 | / | -1 | 24 | 13 | 52* | -24 | -4%
COc1ccc(C(=O)C=Cc2ccc(OCc3ccccc3)c(OC)c2)cc1OC | 1 | -5 | / | / | 0 | / | /
CC1=Nc2cccc3cccc(c23)N1C | 0 | 6 | -21 | 13 | + | 21 | 3%
CSc1nnc2c(n1)OC=Nc1ccccc1-2 | / | 8 | 9 | 6 | 67* | -9 | -5%
CCC/C(=C1/c2ccccc2C(=O)N1c1ccccc1)c1ccc(C=O)o1 | 0 | 5 | / | / | / | / | /
SMILES | XiGFP reactiv | HGIII-sPLA2 inh | SR-BI DiI inh | ARNT-TACC3 inh | NSD2 inh | SR-BI DiI-HDL act | Alpha artifact
CC(C)Cn1c(N)c(C(=O)COC(=O)c2ccc([N+](=O)[O-])o2)c(=O)n(C)c1=O | 0 | -1 | 18 | 21 | 99* | -18 | -4%
CCN(CC)CCCN(Cc1cc2cc(OC)ccc2[nH]c1=O)C(=O)Nc1ccc(F)cc1 | / | -12 | -10 | 1 | 86* | 10 | -8%
O=C(CN(C(=O)c1csnn1)c1cccc2ccccc12)NCc1ccccc1 | 0 | -5 | 9 | 1 | 96* | -9 | 1%
S=C1NCN(Cc2ccco2)CN1CCc1ccccc1 | 0 | 16 | 5 | -3 | 53* | -5 | -3%
O=C(N/N=C/c1cn(-c2ccccc2)nc1-c1ccc2c(c1)OCCO2)c1ccncc1 | 0 | 6 | -7 | -2 | -2 | 7 | /
O=C(CCCN1C(=O)/C(=C\c2ccco2)SC1=S)Nc1ccc(O)cc1C(=O)O | 0 | -15 | 2 | -23 | 104* | -2 | -14%
O=C(NCCCN1CCCC1=O)Nc1ccc(Cl)cc1Cl | 0 | 4 | -11 | -3 | 50* | 11 | 0%
CCc1nnc(NC(=O)CCS(=O)(=O)Cc2ccccc2)s1 | 0 | 5 | 0 | -4 | -10 | 0 | /
COc1ccc2c(c1)Cc1sc(NC(=O)c3cccs3)nc1-2 | / | 0 | 59 | 2 | 78* | -59 | -2%
COC(=O)c1c(NC(=O)C(C)C)sc(C(=O)N2CCOCC2)c1C | 0 | -2 | 10 | -5 | 105* | -10 | -6%
CCCN(CCC)CCNC(=O)c1cc2c(-c3ccccc3F)nn(C)c2s1 | 0 | 4 | 48 | / | 53* | -48 | -3%
O=C(C1CCCN1S(=O)(=O)c1ccc(Cl)s1)N1CCc2ccccc2C1 (configuration not stated) | / | 0 | / | / | -4 | / | /
c1cc(-c2ccoc2)n2ccnc2c1 | 0 | -7 | / | / | 105* | / | -1%
O=C(O)c1ccc2nc(-c3ccco3)c(-c3ccco3)nc2c1 | 0 | -2 | -4 | 13 | 186* | 4 | -8%
CC(=O)Oc1cccc2c1C(=O)C1CC=CC(OC(C)=O)C1C2=O (configuration not stated) | 0 | 17 | 7 | -8 | 69* | -7 | 8µM*
O=C(CSc1nc(-c2ccccc2)c(-c2ccccc2)o1)N1CCCCC1 | 0 | -22 | / | / | 69* | / | -5%
COc1ccccc1NC(=O)C(C)OC(=O)CCNS(=O)(=O)c1cccc(C(F)(F)F)c1 (configuration not stated) | -1 | -5 | -14 | / | 105* | 14 | -3%
COc1cccc2c1N1C(=O)c3c(C(=O)O)cccc3C1CC2(C)C (configuration not stated) | / | -5 | -8 | / | 101* | 8 | -1%
